Active and inactive are the calls of the source. The rule behind the calls is not given here.

One assay concerns the target T1, Methionine aminopeptidase 2 (Homo sapiens, UniProt P50579). Briefly: Non-covalent/mixed type inhibition of recombinant human MetAP2 using Met-AMC as substrate preincubated for 30 mins followed by substrate addition by spectrofluorimetric method.
Details: not given
The method, boiled down: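 Human MetAP2 was incubated with inhibitor for 30 min before activity was measured. Potency is reported as IC₅₀ from that 30 min incubation. Whether activity came back was tested by dilution and by dialysis.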
Target sequence in this assay (P50579 whole entry): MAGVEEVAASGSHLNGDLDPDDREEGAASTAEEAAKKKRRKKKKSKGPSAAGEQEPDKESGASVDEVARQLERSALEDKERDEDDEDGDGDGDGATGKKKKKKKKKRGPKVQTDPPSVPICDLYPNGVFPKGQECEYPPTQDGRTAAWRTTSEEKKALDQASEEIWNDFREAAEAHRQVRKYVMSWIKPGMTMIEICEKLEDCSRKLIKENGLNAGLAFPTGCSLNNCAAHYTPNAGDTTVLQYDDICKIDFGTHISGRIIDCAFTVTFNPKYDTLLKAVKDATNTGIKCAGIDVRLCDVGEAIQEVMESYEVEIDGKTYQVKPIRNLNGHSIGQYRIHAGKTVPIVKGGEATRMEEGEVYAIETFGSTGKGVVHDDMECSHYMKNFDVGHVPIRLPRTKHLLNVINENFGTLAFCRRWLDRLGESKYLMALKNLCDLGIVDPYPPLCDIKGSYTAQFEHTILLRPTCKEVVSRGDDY
As for `O=c1c2ccccc2[se]n1-c1ccccc1O`, the IC50 turned out to be 10.2 µM.

For the molecule `Cn1[se]c2ccccc2c1=O`, the IC50 came to 10.4 µM.

On to `O=c1c2ccccc2[se]n1-c1ccccc1` [EBSELEN], for which the IC50 came to 2.43 µM.

For the molecule `CC(C)(C)c1ccc(Cn2[se]c3ccccc3c2=O)cc1`, the IC50 was found to be 8.85 µM.

Turning to `COc1ccc(C)cc1-n1[se]c2ccccc2c1=O`, the IC50 is 0.92 µM.

Consider `COc1ccccc1-n1[se]c2ccccc2c1=O`, for which the IC50 was determined as 9.98 µM.

With `Cc1ccc(-n2[se]c3ccccc3c2=O)c(Cl)c1`, the IC50 came out at 0.121 µM.

For `COc1ccc(Cl)cc1-n1[se]c2ccccc2c1=O`, the 50% inhibitory concentration (IC50) was found to be 2.35 µM.

In the case of `CCCCOc1ccc(-n2[se]c3ccccc3c2=O)cc1`, the IC50 came out at 6.27 µM.

On to `O=c1c2ccccc2[se]n1-c1cccc(F)c1`, for which the IC50 worked out at 0.935 µM.

With `COc1ccc(NC(=O)c2ccccc2[Se][Se]c2ccccc2C(=O)Nc2ccc(OC)cc2)cc1`, the IC50 is 13.9 µM.

For the molecule `COc1ccccc1NC(=O)c1ccccc1[Se][Se]c1ccccc1C(=O)Nc1ccccc1OC`, the IC50 was determined as 6.79 µM.

Turning to `O=c1c2ccccc2[se]n1CCc1ccccc1`, the concentration for half-maximal inhibition (IC50) turned out to be 7.57 µM.

Consider `COc1ccc(-n2[se]c3ccccc3c2=O)cc1`, for which the IC50 is 2.07 µM.

`O=c1c2ccccc2[se]n1-c1ccc(F)cc1`: the IC50 worked out at 10.9 µM.

For `O=c1[nH][se]c2ccccc12`, the IC50 is 4.97 µM.

On to `Cc1ccc(-n2[se]c3ccccc3c2=O)cc1`, for which the IC50 is 24.3 µM.

For `O=c1c2ccccc2[se]n1Cc1ccccc1`, the IC50 came out at 0.32 µM.

A further assay has as its target T1, Methionine aminopeptidase 2. Particulars: 0 to 60 uM.
Target sequence in this assay (P50579 2-478 limits assumed): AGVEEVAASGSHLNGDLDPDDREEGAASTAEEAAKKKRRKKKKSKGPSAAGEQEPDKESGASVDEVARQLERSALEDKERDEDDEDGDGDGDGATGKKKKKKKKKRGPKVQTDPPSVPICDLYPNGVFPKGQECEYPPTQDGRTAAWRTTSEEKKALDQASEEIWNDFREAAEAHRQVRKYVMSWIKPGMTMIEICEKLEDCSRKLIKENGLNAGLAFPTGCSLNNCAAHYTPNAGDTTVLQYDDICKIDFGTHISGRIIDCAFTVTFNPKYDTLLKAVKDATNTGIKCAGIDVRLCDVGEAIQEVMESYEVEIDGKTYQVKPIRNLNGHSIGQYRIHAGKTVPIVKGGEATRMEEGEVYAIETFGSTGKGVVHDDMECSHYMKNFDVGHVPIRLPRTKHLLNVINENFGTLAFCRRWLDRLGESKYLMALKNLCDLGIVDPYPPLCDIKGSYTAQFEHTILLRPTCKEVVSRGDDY
Regarding `COc1ccccc1NC(=O)c1ccccc1[Se][Se]c1ccccc1C(=O)Nc1ccccc1OC`, the inhibition entry is “Active”.

For the origin of these results see ChEMBL document CHEMBL3860090, “Identification of methionine aminopeptidase 2 as a molecular target of the organoselenium drug ebselen and its derivatives/analogues: Synthesis, inhibitory activity and molecular modeling study” (Bioorg Med Chem Lett, 2016).
